Test results from ChEMBL document CHEMBL5678799 (Biochem J, 2009).
The source made the active and inactive calls. The rule behind the calls is not given here.

Legend:
[1] = biological target: Serine/threonine-protein kinase Chk1 (Homo sapiens) (UniProt O14757); assay: Inhibition of recombinant human N-terminal GST-tagged CHK1 (1 to 476 residues) expressed in baculovirus infected Sf21 cells assessed as remaining activity at 10 uM using CHKtide as substrate incubated for 30 mins in presence of [gamma-33P]ATP by filter binding method relative to control
How it was run: (§1)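 Robotic radiometric panel assay, 30 min at room temperature (21 °C), with 10 mM magnesium acetate. […] Compound at 1 or 10 µM. Residual activity expressed relative to compound-free control; triplicate average ± S.D.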

[2] = system: MEF; assay: Inhibition of mTORC2 in MEF cells assessed as reduction in NDRG1 phosphorylation incubated ay 1 uM for 30 mins by immunoblot analysis; assay type: cell-based; conditions: Mus musculus
How it was run: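 Cells (MEFs, wild-type or knockout, or HeLa) kept in 10% serum, then exposed 30 min to inhibitor or vehicle at the stated level. Washed twice in ice-cold PBS and lysed in Tris lysis buffer with CHAPS, phosphatase and protease inhibitors. Lysates cleared at 18000 g and immunoblotted with phospho-specific antibodies and ECL detection. Blots are representative of three experiments.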

[3] = biological target: Tyrosine-protein kinase BTK (Homo sapiens) (UniProt Q06187); assay: (§2) Inhibition of recombinant human N-terminal His6-tagged BTK (2 to 659 residues) expressed in baculovirus infected Sf21 cells assessed as remaining activity at 1 uM using KVEKIGEGTYGVVYK as substrate incubated for 30 mins in presence of [gamma-33P]ATP by filter binding method relative to control
How it was run: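 Incubation was 30 min at room temperature (21 °C) under conditions linear with time and enzyme amount. Activity is reported as percent of control lacking compound, triplicate mean ± S.D.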

[4] = biological target: Calcium/calmodulin-dependent protein kinase type 1 (Homo sapiens) (UniProt Q14012); assay: Inhibition of recombinant human N-terminal GST-tagged CAMK1alpha (2 to 369 residues) expressed in Escherichia coli assessed as remaining activity at 1 uM using YLRRRLSDSNF as substrate incubated for 30 mins in presence of [gamma-33P]ATP by filter binding method relative to control
How it was run: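 Run robotically for 30 min at 21 °C under linear conditions. Compound at 1 or 10 µM. Percentage activity remaining versus control without compound, triplicate mean ± S.D.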

[5] = biological target: Serine/threonine-protein kinase 26 (Homo sapiens) (UniProt Q9P289); assay: Inhibition of recombinant human N-terminal His6-tagged MST4 (1 to 416 residues) expressed in baculovirus infected Sf21 cells assessed as remaining activity at 10 uM using MBP as substrate incubated for 30 mins in presence of [gamma-33P]ATP by filter binding method relative to control
[6] = biological target: Ephrin type-B receptor 3 (Homo sapiens) (UniProt P54753); assay: Inhibition of recombinant human N-terminal His6-tagged EPHB3 (561 to 998 residues) expressed in Escherichia coli assessed as remaining activity at 10 uM using Poly(Glu, Tyr) as substrate incubated for 30 mins in presence of [gamma-33P]ATP by filter binding method relative to control
How it was run: (§3)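 Panel assays were run for 30 min at 21 °C, within the linear range for time and enzyme. […] Results are percent activity remaining relative to compound-free control, averaged from triplicate ± S.D.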

[7] = biological target: mTORC2 (Homo sapiens) (UniProt P42345+Q6R327+Q9BVC4+Q9BPZ7); conditions: HEK293, dose 30-1000 nM, time 30.0 min
[8] = biological target: Serine/threonine-protein kinase 3 (Homo sapiens) (UniProt Q13188); assay: Inhibition of recombinant human N-terminal GST-tagged MST2 (2 to 491 residues) expressed in baculovirus infected Sf21 cells assessed as remaining activity at 10 uM using MBP as substrate incubated for 30 mins in presence of [gamma-33P]ATP by filter binding method relative to control; how it was run: as §3
[9] = biological target: MAP kinase-activated protein kinase 5 (Homo sapiens) (UniProt Q8IW41); assay: Inhibition of recombinant human His6-tagged PRAK (1 to 471 residues) expressed in baculovirus infected Sf21 cells assessed as remaining activity at 10 uM using phosphorylase b peptide as substrate incubated for 30 mins in presence of [gamma-33P]ATP by filter binding method relative to control; how it was run: as §1
[10] = biological target: Proto-oncogene tyrosine-protein kinase Src (Homo sapiens) (UniProt P12931); assay: Inhibition of recombinant human N-terminal His6-tagged SRC (1 to 536 residues) expressed in baculovirus infected Sf21 cells assessed as remaining activity at 10 uM using KVEKIGEGTYGVVYK as substrate incubated for 30 mins in presence of [gamma-33P]ATP by filter binding assay relative to control
[11] = system: RAC-alpha serine/threonine-protein kinase (Homo sapiens), P31749 [S473D]; assay: as §2, with “human” for “human N-terminal”, “AKT1 S473D mutant (118” for “BTK (2”, “480” for “659”, “crosstide peptide” for “KVEKIGEGTYGVVYK”
How it was run: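 Radiometric panel assay run robotically at 21 °C for 30 min, linear in time and enzyme. […] Activity is expressed as percentage of the compound-omitted control, averaged from triplicates ± S.D.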

[12] = biological target: Mitogen-activated protein kinase 3 (Homo sapiens) (UniProt P27361); assay: Inhibition of recombinant human N-terminal GST-tagged ERK1 (2 to 379 residues) expressed in Escherichia coli assessed as remaining activity at 10 uM using MBP as substrate incubated for 30 mins in presence of [gamma-33P]ATP by filter binding method relative to control
How it was run: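 Kinase panel run robotically at 21 °C for 30 min, linear in time and enzyme. […] Compound tested at 1 or 10 µM. Activity given as percentage of incubations without compound, mean of triplicates ± S.D.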

[13] = biological target: mTORC1 (Homo sapiens) (UniProt P42345+Q8N122+Q9BVC4); conditions: HEK293, dose 100-300 nM, time 30.0 min
[14] = biological target: Mitogen-activated protein kinase; ERK1/ERK2 (Homo sapiens) (UniProt P27361+P28482); assay: Inhibition of ERK1/2 in serum starved/PMA-stimulated HEK293 cells assessed as reduction in RSK activity at 1 uM using crosstide as substrate incubated for 30 mins in presence of [32P]-ATP by liquid-scintillation counting method; assay type: cell-based
[15] = biological target: Phosphatidylinositol 4-phosphate 3-kinase C2 domain-containing subunit beta (Homo sapiens) (UniProt O00750); assay: Inhibition of PI3KC2beta (unknown origin) assessed as remaining activity at 10 uM using phosphatidylinositol as substrate incubated for 30 mins in presence of ATP relative to control
How it was run: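 PI3KC2β assayed with 20 μM phosphatidylinositol, 0.2 mM ATP, 2 mM MgCl2, in Tris/HCl pH 7.5 with CHAPS, 30 min at room temperature. Stopped with EDTA, product detected by time-resolved FRET competition with PtdIns3P–biotin and SGK PX domain. Activity as % of no-compound control, triplicate.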

[16] = biological target: Serine/threonine-protein kinase 3 (Homo sapiens) (UniProt Q13188); assay: Inhibition of recombinant human N-terminal GST-tagged MST2 (2 to 491 residues) expressed in baculovirus infected Sf21 cells assessed as remaining activity at 1 uM using MBP as substrate incubated for 30 mins in presence of [gamma-33P]ATP by filter binding method relative to control; how it was run: as §3

Serine/threonine-protein kinase 3 (Homo sapiens), sequence (Q13188 whole entry, the tested form may be a part): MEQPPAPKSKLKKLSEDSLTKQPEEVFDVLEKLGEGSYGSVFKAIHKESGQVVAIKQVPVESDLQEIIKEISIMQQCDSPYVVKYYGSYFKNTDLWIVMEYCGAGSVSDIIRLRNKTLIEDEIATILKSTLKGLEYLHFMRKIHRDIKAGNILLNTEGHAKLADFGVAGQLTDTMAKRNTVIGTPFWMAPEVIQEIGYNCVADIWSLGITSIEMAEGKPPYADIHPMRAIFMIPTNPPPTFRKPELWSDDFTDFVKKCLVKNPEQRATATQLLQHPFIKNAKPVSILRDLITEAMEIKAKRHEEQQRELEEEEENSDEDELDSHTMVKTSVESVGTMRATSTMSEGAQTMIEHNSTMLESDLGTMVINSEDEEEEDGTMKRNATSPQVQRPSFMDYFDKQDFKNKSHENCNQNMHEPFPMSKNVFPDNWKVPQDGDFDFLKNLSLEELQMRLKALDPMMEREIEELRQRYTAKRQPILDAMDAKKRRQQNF
Proto-oncogene tyrosine-protein kinase Src (Homo sapiens), sequence (P12931 2-536 limits assumed): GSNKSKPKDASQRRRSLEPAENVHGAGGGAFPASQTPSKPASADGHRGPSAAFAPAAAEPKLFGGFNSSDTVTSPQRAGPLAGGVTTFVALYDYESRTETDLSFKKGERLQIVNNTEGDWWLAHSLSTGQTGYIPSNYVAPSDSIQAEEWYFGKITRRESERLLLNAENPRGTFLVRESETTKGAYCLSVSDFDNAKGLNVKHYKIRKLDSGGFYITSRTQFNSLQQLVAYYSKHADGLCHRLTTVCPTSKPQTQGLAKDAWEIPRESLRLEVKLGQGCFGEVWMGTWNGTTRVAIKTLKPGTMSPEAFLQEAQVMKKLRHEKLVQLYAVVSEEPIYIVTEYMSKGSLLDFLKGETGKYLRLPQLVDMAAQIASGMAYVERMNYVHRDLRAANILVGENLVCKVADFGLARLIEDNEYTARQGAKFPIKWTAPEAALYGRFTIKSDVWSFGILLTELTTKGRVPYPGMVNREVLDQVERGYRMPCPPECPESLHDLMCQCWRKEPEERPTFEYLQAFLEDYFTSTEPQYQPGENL
Serine/threonine-protein kinase Chk1 (Homo sapiens), sequence (O14757 whole entry, the tested form may be a part): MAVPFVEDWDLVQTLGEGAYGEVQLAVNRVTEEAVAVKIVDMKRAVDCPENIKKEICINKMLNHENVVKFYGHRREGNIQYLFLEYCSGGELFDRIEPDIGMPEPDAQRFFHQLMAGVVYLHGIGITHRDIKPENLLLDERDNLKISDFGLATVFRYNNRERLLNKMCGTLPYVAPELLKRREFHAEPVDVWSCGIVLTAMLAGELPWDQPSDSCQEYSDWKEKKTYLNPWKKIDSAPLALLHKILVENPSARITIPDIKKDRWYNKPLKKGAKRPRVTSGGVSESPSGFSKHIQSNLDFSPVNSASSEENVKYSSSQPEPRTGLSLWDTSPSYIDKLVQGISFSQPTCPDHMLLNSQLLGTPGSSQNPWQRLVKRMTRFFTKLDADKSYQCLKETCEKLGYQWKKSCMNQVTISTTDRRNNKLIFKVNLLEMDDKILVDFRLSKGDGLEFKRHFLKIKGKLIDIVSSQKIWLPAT
Tyrosine-protein kinase BTK (Homo sapiens), sequence (Q06187 whole entry, the tested form may be a part): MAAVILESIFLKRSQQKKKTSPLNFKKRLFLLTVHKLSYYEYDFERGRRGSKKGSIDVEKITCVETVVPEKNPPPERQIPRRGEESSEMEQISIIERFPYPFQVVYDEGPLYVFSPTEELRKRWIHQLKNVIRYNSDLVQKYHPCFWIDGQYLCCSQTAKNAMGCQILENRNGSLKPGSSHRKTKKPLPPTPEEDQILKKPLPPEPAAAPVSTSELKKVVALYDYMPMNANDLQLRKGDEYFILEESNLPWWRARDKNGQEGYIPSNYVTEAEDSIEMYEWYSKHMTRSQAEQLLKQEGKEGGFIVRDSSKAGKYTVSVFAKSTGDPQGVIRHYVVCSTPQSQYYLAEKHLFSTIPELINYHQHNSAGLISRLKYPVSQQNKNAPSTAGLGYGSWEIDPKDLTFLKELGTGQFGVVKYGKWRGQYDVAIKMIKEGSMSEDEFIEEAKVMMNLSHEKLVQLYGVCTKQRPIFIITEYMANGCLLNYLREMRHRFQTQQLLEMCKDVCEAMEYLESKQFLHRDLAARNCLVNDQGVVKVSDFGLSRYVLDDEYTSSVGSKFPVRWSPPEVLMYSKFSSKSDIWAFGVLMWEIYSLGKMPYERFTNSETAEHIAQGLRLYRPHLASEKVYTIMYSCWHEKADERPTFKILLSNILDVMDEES
Mitogen-activated protein kinase 3 (Homo sapiens), sequence (P27361 whole entry, the tested form may be a part): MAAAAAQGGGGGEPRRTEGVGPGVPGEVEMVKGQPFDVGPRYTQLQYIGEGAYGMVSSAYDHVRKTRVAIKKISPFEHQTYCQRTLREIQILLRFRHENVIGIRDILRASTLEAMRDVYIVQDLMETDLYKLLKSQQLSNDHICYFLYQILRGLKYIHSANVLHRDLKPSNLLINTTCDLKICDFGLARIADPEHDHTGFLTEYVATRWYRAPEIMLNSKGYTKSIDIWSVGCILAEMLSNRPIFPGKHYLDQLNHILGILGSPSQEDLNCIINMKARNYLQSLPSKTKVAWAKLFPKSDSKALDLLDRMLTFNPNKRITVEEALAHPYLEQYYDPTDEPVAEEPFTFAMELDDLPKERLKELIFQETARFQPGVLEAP
Mitogen-activated protein kinase; ERK1/ERK2 (Homo sapiens), sequence (P27361 whole entry, looked up, the tested form may be a part): as the sequence (P27361 whole entry, the tested form may be a part) above
Mitogen-activated protein kinase; ERK1/ERK2 (Homo sapiens), sequence (P28482 whole entry, looked up, the tested form may be a part): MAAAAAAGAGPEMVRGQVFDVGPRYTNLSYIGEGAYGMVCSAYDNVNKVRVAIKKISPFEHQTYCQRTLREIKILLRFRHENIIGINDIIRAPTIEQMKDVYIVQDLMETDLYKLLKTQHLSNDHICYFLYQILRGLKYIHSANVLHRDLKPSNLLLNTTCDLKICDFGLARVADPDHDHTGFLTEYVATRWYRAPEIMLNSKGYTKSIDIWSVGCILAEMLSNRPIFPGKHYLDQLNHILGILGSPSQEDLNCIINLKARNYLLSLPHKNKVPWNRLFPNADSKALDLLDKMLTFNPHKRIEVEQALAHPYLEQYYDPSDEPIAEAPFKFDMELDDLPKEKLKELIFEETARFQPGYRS
Serine/threonine-protein kinase 26 (Homo sapiens), sequence (Q9P289 2-416 limits assumed): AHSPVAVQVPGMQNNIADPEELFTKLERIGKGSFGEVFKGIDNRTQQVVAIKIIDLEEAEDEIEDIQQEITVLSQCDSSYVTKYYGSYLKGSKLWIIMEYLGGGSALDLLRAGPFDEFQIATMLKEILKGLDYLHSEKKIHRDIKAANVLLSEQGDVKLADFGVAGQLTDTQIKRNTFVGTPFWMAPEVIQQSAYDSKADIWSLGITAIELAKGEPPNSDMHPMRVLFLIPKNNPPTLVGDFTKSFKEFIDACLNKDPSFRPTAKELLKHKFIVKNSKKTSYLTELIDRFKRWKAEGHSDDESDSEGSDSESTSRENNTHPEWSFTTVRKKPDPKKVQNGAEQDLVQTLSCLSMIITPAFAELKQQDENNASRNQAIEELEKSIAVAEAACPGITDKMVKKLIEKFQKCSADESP
MAP kinase-activated protein kinase 5 (Homo sapiens), sequence (Q8IW41 whole entry, the tested form may be a part): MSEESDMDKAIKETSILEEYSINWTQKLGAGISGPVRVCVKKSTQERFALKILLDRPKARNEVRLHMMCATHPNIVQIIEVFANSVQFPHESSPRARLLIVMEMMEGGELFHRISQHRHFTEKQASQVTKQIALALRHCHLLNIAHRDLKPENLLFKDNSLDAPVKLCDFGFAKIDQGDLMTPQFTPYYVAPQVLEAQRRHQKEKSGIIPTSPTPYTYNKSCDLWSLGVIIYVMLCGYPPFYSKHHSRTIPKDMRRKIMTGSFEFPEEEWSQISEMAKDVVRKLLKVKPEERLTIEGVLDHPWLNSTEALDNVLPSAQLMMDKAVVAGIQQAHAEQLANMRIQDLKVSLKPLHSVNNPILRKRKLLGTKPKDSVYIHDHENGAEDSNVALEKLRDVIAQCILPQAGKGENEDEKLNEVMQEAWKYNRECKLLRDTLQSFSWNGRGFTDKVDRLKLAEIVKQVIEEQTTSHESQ
RAC-alpha serine/threonine-protein kinase (Homo sapiens), P31749 [S473D], sequence (P31749 whole entry S473D): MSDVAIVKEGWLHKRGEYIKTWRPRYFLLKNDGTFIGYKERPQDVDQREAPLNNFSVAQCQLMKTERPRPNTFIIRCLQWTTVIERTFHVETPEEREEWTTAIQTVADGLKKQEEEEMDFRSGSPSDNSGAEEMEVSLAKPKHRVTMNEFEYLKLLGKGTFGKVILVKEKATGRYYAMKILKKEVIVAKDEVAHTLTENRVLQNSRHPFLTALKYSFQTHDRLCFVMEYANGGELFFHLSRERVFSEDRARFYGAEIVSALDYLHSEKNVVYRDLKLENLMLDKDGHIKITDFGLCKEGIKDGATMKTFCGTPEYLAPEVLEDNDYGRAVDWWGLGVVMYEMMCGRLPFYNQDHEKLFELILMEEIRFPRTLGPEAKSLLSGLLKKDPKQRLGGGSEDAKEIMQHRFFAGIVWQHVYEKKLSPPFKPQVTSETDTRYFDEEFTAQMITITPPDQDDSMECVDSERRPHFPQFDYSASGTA

COc1ccc(-c2ccc3c(N4CCOCC4)nc(N4C[C@@H](C)O[C@@H](C)C4)nc3n2)cc1CO [Ku-0063794] was tested. Which Activity [1] did it give?
The Activity was 86%.

What about the inhibition [2] of the same compound?
The inhibition was “Active”.

What about the Activity [3] of the same compound?
Its Activity is 85%.

What about the Activity [4] of the same compound?
Its Activity is 96%.

And the Activity [5]?
The Activity was 86%.

What about the Activity [6] of the same compound?
Its Activity is 78%.

What about the inhibition [7] of the same compound?
The inhibition was “Dose-Dependent Effect”.

And the Activity [8]?
The Activity was 102%.

And the Activity [9]?
Its Activity is 87%.

What about the Activity [10] of the same compound?
The Activity was 86%.

And the Activity [11]?
Its Activity is 98%.

What about the Activity [12] of the same compound?
Its Activity is 87%.

And the inhibition [13]?
The inhibition was 100%.

And the inhibition [14]?
Its inhibition is “inactive”.

What about the Activity [15] of the same compound?
Its Activity is 82%.

And the Activity [16]?
Its Activity is 81%.
